Data reported in the RNAGym collection of RNA variant scans (doi:10.1126/science.aae0568).
This sample holds only a part of the variants without activity.

B1: tRNA (parent)
chain: GUUCCGUUGGCGUAAUGGUAACGCGUCUCCCUCCUAAGGAGAAGACUGCGGGUUCGAGUCCCGUACGGAACG

Variants of: B1
Assay: yeast fitness relative to wild type (ratio to wild type); higher = fitter; tRNA-Arg(CCU), competitive growth, 37 C, YPD
Method in brief: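 Variants of the tRNA-Arg(CCU) gene were chemically synthesised with a 3% per-site mutation rate across 69 sites and placed at the native genomic locus in Saccharomyces cerevisiae. Six parallel replicates of the pooled strains were competed in YPD at 37°C for 24 hours, and gene amplicons from the start and end populations were read by 100-nucleotide paired-end sequencing. Darwinian fitness relative to wild type was derived from changes in genotype frequencies. Genotypes required ≥ 100 starting reads, and estimates < 0.5 were set to 0.5.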

Variant | yeast fitness
C4G C34G A42U C61U C66U | ≤ 0.5
C4G C34G U47A C49A A65G | 0.519
C4G C30G C55U | ≤ 0.5
C4G C24A G39A A42U U47A C60G | ≤ 0.5
C4G C11U A36U G52C | ≤ 0.5
C4G C27U G58A | 0.61
C4G C34U G67A A69U | ≤ 0.5
C4G G6A A21C | 0.701
C4G C11G G52A C55U C61A | ≤ 0.5
C4G C34A | 0.762
C4G C66G | 0.671
C4G C66U | 0.836
C4G C33G U35C U59A A69U | ≤ 0.5
C4G C11G A20G A36U G63A A65U C66U | ≤ 0.5
C4G C30U C49U | 0.604
C4G C29A C30U C62G U64A | ≤ 0.5
C4G C29G C49U | 0.588
C4G C55A C60A | ≤ 0.5
C4G C27G C30G C49U C60U G63C | 0.562
C4G C60G C61U | ≤ 0.5
C4G C11G C55U A70G | ≤ 0.5
C4G C11U A14G C46G C55G C61G | ≤ 0.5
C4G C24A C34A | 0.563
C4G C30G G50U C66U | 0.588

Variant | yeast fitness
C4G C30G A42C C55G | ≤ 0.5
C4G C29G C61U | 0.562
C4G C46G | 0.854
C4G C11G C29A A40G | ≤ 0.5
C4G C22U C46G G63A | ≤ 0.5
C4G C30U G63C | 0.628
C4G C27U C29G | ≤ 0.5
C4G C61G | 0.659
C4G C61U | 0.935
C4G C33G A36C C66U | ≤ 0.5
C4G C24U A69U | 0.652
C4G C30U G41A | 0.532
C4G C31G A40G C62A | ≤ 0.5
C4G C27A G48A | 0.571
C4G C34A C66U | ≤ 0.5
C4G C30G C33A | ≤ 0.5
C4G C24U C30A G52C | ≤ 0.5
C4G C22U C34G A36U | ≤ 0.5
C4G C55A A57U | ≤ 0.5
C4G C11U U47A | ≤ 0.5
C4G C11G C46U U59C C62G A65U | ≤ 0.5
C4G C24U U47C | 0.673
C4G C30G C33G C66U | ≤ 0.5
C4G C24U U32G A40U U64G | ≤ 0.5

Variant | yeast fitness
C4G C49U G52A | 0.55
C4G C22U C34G A36U C61U | ≤ 0.5
C4G C30G U32C | ≤ 0.5
C4G C11U A42U G58A A69U | ≤ 0.5
C4G G6A C24U A40U A65C A69U | 0.815
C4G C34U C49A G68C | ≤ 0.5
C4G C22U G38C | ≤ 0.5
C4G C22A C66U | ≤ 0.5
C4G C11G C55U U59C C61A | ≤ 0.5
C4G C33G A42U U47G U54A C61A | ≤ 0.5
C4G C30U A40G C60G | ≤ 0.5
C4G C11U C49U | 0.562
C4G C24G C30U C46G | ≤ 0.5
C4G C27A C61A C66U A69C | ≤ 0.5
C4G C11U A14G | 0.556
C4G C30G G58A | ≤ 0.5
C4G C11G C22U C46U | ≤ 0.5
C4G C11G C22U C46G | ≤ 0.5
C4G C34G A40G | 0.57
C4G C30A A70U | 0.695
C4G C11U U19A U32A A37U U64C | ≤ 0.5
C4G C22G C33U A36C A40U | 0.663
C4G C22U C34G G63C | ≤ 0.5
C4G C27A A36G | 0.534

Variant | yeast fitness
C4G C34U C49A | 0.61
C4G C29A C33G A45C G67C | ≤ 0.5
C4G C24G U26G G39C C49G A65G | ≤ 0.5
C4G C29A C34U A36U | 0.578
C4G C22G C33G A36C A65G | ≤ 0.5
C4G C34G A65G | ≤ 0.5
C4G C49U U54G | ≤ 0.5
C4G C30G A69U | ≤ 0.5
C4G C22G A45C C55U | ≤ 0.5
C4G C27G A65U G68U | 0.562
C4G G6A C11U C29A G63A A70G | ≤ 0.5
C4G C22A U35A | ≤ 0.5
C4G C29U G56A A65C A70C | 0.77
C4G C62A C66U | 0.704
C4G C30G A42U C55U C66A | ≤ 0.5
C4G C11G A65C | 0.576
C4G C29G A36C A37U A40C A45G G51A | 0.503
C4G C11U A14G C55G G68C | ≤ 0.5
C4G C30A C62U | 0.526
C4G C30A C62A | ≤ 0.5
C4G C49U G52A C60G | ≤ 0.5
C4G C27U C49U | ≤ 0.5
C4G C11G U26A U54A C60U | ≤ 0.5
C4G C11G A36G C55U C61A | 0.52

Variant | yeast fitness
C4G C22A C55G | ≤ 0.5
C4G G6A A69U | 0.667
C4G C27A C31U | ≤ 0.5
C4G G6A C46U A69C | 0.536
C4G C11G C29A C30U | ≤ 0.5
C4G C11G U47A C49U | ≤ 0.5
C4G C22U C55G | ≤ 0.5
C4G C11G A21U A36U G58C | ≤ 0.5
C4G C30A G67A | ≤ 0.5
C4G C34G A42U C61U | 0.646
C4G C30A A42C A69U | ≤ 0.5
C4G C60U G63C G68A | ≤ 0.5
C4G C55U | 0.748
C4G C34G A43G A57C | ≤ 0.5
C4G C33G G67A | ≤ 0.5
C4G C31G | 0.761
C4G C27U C31U | 0.652
C4G C33U A43C | ≤ 0.5
C4G G6A A21C U53A U54A | ≤ 0.5
C4G C27U G41C A42C | ≤ 0.5
C4G C11U A36G | 0.57
C4G C11A U28G U47G C49G U53G C55G | ≤ 0.5
C4G C11G C31U G41C U54G | 0.707
C4G C30G A40G A65C | ≤ 0.5

Variant | yeast fitness
C4G C11G | 0.623
C4G C11U | 0.967
C4G C24G C27A U28C A65U | ≤ 0.5
C4G C27A C46U G67C | ≤ 0.5
C4G C49G G67A | ≤ 0.5
C4G C27U | 0.789
C4G C27A | 0.734
C4G C55U G63A G68C | ≤ 0.5
C4G C11U A14G U32C | ≤ 0.5
C4G C55U G68C | 0.56
C4G C24G C33G G63A | 0.554
C4G C22U G68C | ≤ 0.5
C4G C31A A42C C46G | 0.561
C4G C24U C62A C66U | ≤ 0.5
C4G C62A | 0.67
C4G C60G G68C | 0.622
C4G C11A U35A C49G | 0.526
C4G C34U C55A G68C | ≤ 0.5
C4G C11U A14U C30G | ≤ 0.5
C4G C29A U32A A45C A65C | ≤ 0.5
C4G C27G C34U A37C C55U | ≤ 0.5
C4G C61G G63C A70G | 0.516
C4G C29A C46A | ≤ 0.5
C4G C49G U64G A65G A70U | ≤ 0.5

Variant | yeast fitness
C4G C46U G48A | 1.04
C4G C46G A69U | 0.721
C4G C34A U54C | 0.54
C4G C22U G50C | ≤ 0.5
C4G C34G A37U A42U C61U | ≤ 0.5
C4G C46U G67C | 0.597
C4G C29A C60U C61G | ≤ 0.5
C4G C11G U26A A65G | ≤ 0.5
C4G C22G | 0.787
C4G C22U | 0.976
C4G C22U U32C U64C | ≤ 0.5
C4G C33U A45U C60G | ≤ 0.5
C4G C11G U26A C60G | ≤ 0.5
C4G C24A | 0.634
C4G C11U U19C U28G A45C U53A G63C | ≤ 0.5
C4G C55G G63A | 0.558
C4G C29G C46U | ≤ 0.5
C4G C24A C46U U64C | ≤ 0.5
C4G C49A G56C C61U | 0.609
C4G C11A U32A U35A C49U U59G G67U | ≤ 0.5
C4G C60A | 0.642
C4G C30G C33A A70G | ≤ 0.5
C4G C22G C29A A65C | ≤ 0.5
